Experimental data from ChEMBL document CHEMBL4257586, “Polyheteroaryl Oxazole/Pyridine-Based Compounds Selected in Vitro as G-Quadruplex Ligands Inhibit Rock Kinase and Exhibit Antiproliferative Activity” (J Med Chem, 2018).
The source made the active and inactive calls. The calls are words filed in the database; no cut-off is given here.

Columns and labels:
Homo sapiens [1] = organism: Homo sapiens; assay: Selectivity index, ratio of IC50 for inhibition of DMPK (unknown origin) to IC50 for inhibition of ROCK2 (unknown origin)
HeLa [2] = assay: Induction of double stranded DNA breaks in human HeLa cells assessed as gamma-H2Ax phosphorylation at 1 uM after 24 to 48 hrs by Hoechst 33342 staining-based laser confocal microscopy; format: functional, cell-based
[3] = target: T1, Rho-associated protein kinase 2 (Homo sapiens, UniProt O75116); assay: Inhibition of ROCK2 (unknown origin) by ATP competition assay
Procedure, shortened: (§1)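 Recombinant kinases assayed in duplicate by radioactive filter-binding assay with 33P-ATP; no-compound controls run and each plate validated by Z′. IC50 values determined.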
Target sequence in this assay (O75116 whole entry): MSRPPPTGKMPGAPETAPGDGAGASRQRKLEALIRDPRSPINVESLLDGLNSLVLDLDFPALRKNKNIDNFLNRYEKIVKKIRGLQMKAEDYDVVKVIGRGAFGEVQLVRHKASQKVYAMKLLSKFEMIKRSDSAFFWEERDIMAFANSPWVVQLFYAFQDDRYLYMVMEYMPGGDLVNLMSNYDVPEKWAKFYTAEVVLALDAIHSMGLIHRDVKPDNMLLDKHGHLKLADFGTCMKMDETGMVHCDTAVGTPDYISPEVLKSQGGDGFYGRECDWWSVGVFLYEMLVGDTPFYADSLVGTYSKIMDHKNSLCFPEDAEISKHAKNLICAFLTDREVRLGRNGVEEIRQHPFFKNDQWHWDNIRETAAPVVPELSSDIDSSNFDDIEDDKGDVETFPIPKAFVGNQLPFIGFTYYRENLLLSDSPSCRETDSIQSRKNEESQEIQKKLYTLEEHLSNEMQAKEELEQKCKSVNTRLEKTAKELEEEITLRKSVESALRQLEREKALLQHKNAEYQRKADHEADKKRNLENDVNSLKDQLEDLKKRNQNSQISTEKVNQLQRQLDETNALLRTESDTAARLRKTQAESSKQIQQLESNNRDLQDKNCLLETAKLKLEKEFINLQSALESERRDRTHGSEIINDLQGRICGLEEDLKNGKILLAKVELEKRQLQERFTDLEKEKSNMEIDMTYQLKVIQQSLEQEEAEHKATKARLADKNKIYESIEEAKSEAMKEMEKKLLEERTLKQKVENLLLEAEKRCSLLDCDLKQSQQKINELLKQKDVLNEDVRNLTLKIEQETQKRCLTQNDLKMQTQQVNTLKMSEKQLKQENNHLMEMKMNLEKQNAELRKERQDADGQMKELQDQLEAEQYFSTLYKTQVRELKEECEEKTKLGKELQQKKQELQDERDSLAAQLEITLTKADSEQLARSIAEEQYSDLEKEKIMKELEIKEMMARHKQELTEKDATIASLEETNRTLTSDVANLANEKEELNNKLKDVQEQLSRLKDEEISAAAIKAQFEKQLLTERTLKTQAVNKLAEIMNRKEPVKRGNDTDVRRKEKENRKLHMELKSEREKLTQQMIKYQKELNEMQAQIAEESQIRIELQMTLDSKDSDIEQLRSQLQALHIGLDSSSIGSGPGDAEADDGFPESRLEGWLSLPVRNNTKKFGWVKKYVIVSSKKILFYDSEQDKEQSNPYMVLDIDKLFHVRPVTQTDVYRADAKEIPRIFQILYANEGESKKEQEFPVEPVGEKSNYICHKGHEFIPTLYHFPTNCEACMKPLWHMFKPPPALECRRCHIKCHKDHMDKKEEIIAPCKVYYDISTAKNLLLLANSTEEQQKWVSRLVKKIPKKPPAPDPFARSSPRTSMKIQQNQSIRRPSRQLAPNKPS

NCI-H358 = assay: Antiproliferative activity against human NCI-H358 cells after 72 hrs by MTS assay; format: functional, cell-based; details: NCI-H358, 72 h
Procedure, shortened: (§2)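 Cells seeded at day 0 in 96-well plates, serial compound dilutions added at day 1; viable cells read 72 h after drug addition by MTS tetrazolium assay, in triplicate. IC50 taken as concentration halving cell growth. One first trial, then two additional experiments on selected compounds.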

Quadruplex DNA [4] = assay: Binding affinity to 22AG G-quadruplex DNA (unknown origin) by fluorescence spectrophotometric analysis; format: nucleic-acid assay
Procedure, shortened: (§3)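 Fluorescence titration in 10 mM lithium cacodylate pH 7.2 with 100 mM KCl, 1 cm quartz cell. Ligand at 0.5 μM, excited at 330 or 340 nm, with increasing DNA added (22AG, c-Myc or ds26). Emission over 340/350–650 nm plotted against DNA concentration and fitted by Hill equation to give apparent Ka (1:1).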

[5] = target: T1, Rho-associated protein kinase 2; assay: Inhibition of ROCK2 in human HeLa cells assessed as reduction in cofilin phosphorylation at Ser3 at 2 uM after 3 hrs by Western blot analysis; format: cell-based
Procedure, shortened: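 HeLa cells treated 3 h at 2 or 5 μM, then lysed in RIPA buffer with protease and phosphatase inhibitors. Western blot probed with anti-phospho-cofilin Ser3 and anti-actin (1/1000) on the same split membrane; luminescence detection.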
Target sequence in this assay (O75116 whole entry, looked up): as the sequence (O75116 whole entry) above

[6] = target: T2, Rho-associated protein kinase (Homo sapiens) (UniProt O75116+Q13464); assay: Inhibition of ROCK in human Hela cells assessed as reduction in cell spreading at 2 uM by phalloidin-based immunofluorescence assay
T2 sequence (O75116 whole entry, looked up): as the sequence (O75116 whole entry) above
T2 sequence (Q13464 whole entry, looked up): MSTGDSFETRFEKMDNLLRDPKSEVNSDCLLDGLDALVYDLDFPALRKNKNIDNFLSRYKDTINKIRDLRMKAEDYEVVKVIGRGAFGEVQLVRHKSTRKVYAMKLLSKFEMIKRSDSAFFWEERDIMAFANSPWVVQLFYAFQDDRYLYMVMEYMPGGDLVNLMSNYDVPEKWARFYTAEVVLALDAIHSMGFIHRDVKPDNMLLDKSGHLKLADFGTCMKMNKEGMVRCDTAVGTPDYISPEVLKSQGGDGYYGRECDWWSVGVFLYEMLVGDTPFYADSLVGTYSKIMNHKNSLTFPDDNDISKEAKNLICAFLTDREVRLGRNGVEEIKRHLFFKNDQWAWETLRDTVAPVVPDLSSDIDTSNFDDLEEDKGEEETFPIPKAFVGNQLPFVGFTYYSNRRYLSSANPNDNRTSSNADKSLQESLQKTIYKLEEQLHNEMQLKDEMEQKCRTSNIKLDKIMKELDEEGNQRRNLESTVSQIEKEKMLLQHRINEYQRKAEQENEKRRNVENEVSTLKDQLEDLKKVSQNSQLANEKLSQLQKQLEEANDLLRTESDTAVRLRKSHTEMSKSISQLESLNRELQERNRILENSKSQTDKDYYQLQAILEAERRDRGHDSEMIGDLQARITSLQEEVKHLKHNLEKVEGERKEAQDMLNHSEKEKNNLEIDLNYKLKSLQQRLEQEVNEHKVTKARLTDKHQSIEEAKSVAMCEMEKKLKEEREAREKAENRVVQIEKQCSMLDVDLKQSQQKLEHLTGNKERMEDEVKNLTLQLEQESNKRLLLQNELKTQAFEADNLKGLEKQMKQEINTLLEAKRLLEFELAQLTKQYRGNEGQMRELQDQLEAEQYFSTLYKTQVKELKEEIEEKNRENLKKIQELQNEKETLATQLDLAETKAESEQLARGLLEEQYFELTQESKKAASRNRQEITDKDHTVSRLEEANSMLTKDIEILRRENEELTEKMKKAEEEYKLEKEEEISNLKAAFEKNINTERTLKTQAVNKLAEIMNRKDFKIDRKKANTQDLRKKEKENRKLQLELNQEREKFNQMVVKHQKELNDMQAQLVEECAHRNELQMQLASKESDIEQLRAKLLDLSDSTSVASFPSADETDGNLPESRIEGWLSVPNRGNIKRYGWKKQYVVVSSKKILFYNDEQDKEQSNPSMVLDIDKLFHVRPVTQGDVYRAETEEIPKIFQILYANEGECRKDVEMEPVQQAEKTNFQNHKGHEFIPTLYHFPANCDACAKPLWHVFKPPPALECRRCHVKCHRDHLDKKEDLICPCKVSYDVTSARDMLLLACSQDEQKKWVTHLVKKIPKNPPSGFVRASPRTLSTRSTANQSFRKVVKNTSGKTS
Procedure, shortened: (§4)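 HeLa cells on glass coverslips treated overnight at 2 μM or with DMSO control, then fixed in 4% formaldehyde for 10 min at 37 °C. Actin stained with phalloidin; α-tubulin or anti-phospho-Tyr focal points also labelled, plus DNA. Imaged by confocal microscopy.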

Quadruplex DNA [7] = assay: Binding affinity to 6-FAM labeled human telomeric F21T G-quadruplex DNA assessed as change in melting temperature at 1 uM in K+ rich buffer (10 mM KCl, 90 mM LiCl, 10 mM Li cacodylate) by FRET assay; format: nucleic-acid assay
Procedure, shortened: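 FRET melting in duplicate. Dual-labelled oligo (6-FAM/TAMRA) at 0.2 μM with ligand at 1 μM, in 10 mM Li cacodylate pH 7.2. Buffer was 10 mM KCl + 90 mM LiCl for F21T and 1 mM KCl + 99 mM LiCl for FMycT. Sample annealed 90 °C 5 min, cooled to 4 °C overnight. Equilibrated 5 min at 25 °C, then ramped 0.5 °C/min to 95 °C. FAM read 492/516 nm, normalized; Tm taken at the fitted inflection point.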

Myotonin-protein kinase = target: T3, Myotonin-protein kinase (Homo sapiens, UniProt Q09013); assay: Inhibition of DMPK (unknown origin) by ATP competition assay; procedure, shortened: as §1
T3 sequence (Q09013 whole entry): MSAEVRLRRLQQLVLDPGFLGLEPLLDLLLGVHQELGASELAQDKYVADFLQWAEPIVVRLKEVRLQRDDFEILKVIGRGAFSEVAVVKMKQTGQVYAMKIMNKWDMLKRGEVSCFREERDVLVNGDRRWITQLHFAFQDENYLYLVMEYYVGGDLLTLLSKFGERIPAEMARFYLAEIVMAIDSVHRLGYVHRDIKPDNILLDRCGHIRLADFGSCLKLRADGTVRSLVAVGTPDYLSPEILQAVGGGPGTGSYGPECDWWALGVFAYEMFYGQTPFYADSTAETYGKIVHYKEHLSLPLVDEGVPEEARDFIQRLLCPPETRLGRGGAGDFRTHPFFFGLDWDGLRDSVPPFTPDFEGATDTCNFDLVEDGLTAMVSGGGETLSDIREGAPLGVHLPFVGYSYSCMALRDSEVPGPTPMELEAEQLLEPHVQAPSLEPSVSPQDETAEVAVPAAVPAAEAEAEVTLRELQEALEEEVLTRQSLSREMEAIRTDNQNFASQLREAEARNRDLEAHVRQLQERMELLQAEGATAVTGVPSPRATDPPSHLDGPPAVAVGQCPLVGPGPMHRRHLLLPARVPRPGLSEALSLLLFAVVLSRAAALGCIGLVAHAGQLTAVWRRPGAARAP

[8] = target: T1, Rho-associated protein kinase 2; assay: Inhibition of ROCK2 in human HeLa cells assessed as reduction in MYPT1 phosphorylation at Thr853 at 2 uM after 3 hrs by immunofluorescence assay; format: cell-based
Procedure, shortened: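 HeLa cells treated 3 h at 2 or 5 μM, with Y-27632 and untreated controls, then formaldehyde-fixed. Phospho-MYPT1 Thr853 or phospho-cofilin Ser3 immunostained with DNA. Confocal 0.5 μm slices plus z-projection, with acquisition settings fixed from the control.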
Target sequence in this assay (O75116 whole entry, looked up): as the sequence (O75116 whole entry) above

dsDNA [9] = assay: Binding affinity to duplex 26 DNA (unknown origin) assessed as change in melting temperature at 1 uM by FRET; format: nucleic-acid assay
[10] = target: Rho-associated protein kinase 1 (Homo sapiens, UniProt Q13464); assay: Inhibition of ROCK1 (unknown origin) by ATP competition assay; procedure, shortened: as §1
Chain of Rho-associated protein kinase 1 (Q13464 whole entry): as the sequence (Q13464 whole entry, looked up) above

[11] = target: T2, Rho-associated protein kinase (Homo sapiens); assay: Inhibition of ROCK in human Hela cells assessed as formation of long neurite-like extensions at 2 uM by phalloidin-based immunofluorescence assay; format: cell-based; procedure, shortened: as §4
Quadruplex DNA [12] = assay: Binding affinity to c-Myc G-quadruplex DNA (unknown origin) by fluorescence spectrophotometric analysis; format: nucleic-acid assay; procedure, shortened: as §3
HeLa [13] = assay: Induction of double stranded DNA breaks in human HeLa cells assessed as gamma-H2Ax phosphorylation at 2 uM after 24 to 48 hrs by Hoechst 33342 staining-based laser confocal microscopy; format: functional, cell-based
HeLa [14] = assay: Antiproliferative activity against human HeLa cells after 72 hrs by MTS assay; format: functional, cell-based; procedure, shortened: as §2
Homo sapiens [15] = organism: Homo sapiens; assay: Selectivity index, ratio of IC50 for inhibition of ROCK1 (unknown origin) to IC50 for inhibition of ROCK2 (unknown origin)
dsDNA [16] = assay: Binding affinity to duplex 26 DNA (unknown origin) by fluorescence spectrophotometric analysis; format: nucleic-acid assay; procedure, shortened: as §3
HeLa [17] = assay: Cytotoxicity against human HeLa cells assessed as reduction in organization of stress fibers at 1 uM after 24 to 48 hrs by Hoechst 33342 staining-based laser confocal microscopy; format: functional, cell-based
A549 = assay: Cytotoxicity against human A549 cells assessed as presence of large vesicles at 1 uM after 24 to 48 hrs by Hoechst 33342 staining-based laser confocal microscopy; format: functional, cell-based

| SMILES | Ratio IC50 (Homo sapiens [1]) | Activity (HeLa [2]) | IC50 [3] [nM] | IC50 (NCI-H358) [nM] | Activity (Quadruplex DNA [4]) | Ka (Quadruplex DNA [4]) [×10⁶ /M] | inhibition [5] | inhibition [6] | ΔTm (Quadruplex DNA [7]) [°C] | IC50 (Myotonin-protein kinase) [nM] | inhibition [8] | Activity (dsDNA [9]) | IC50 [10] [nM] | inhibition [11] | Activity (Quadruplex DNA [12]) | Ka (Quadruplex DNA [12]) [×10⁶ /M] | Activity (HeLa [13]) | Ratio IC50 (Homo sapiens [15]) | Ka (dsDNA [16]) [×10⁶ /M] | Activity (HeLa [17]) | also measured |
| --- | --- | --- | --- | --- | --- | --- | --- | --- | --- | --- | --- | --- | --- | --- | --- | --- | --- | --- | --- | --- | --- |
| c1cc(-c2cnco2)nc(-c2cnc(-c3cccc(-c4ncc(-c5cccc(-c6cnco6)n5)o4)n3)o2)c1 | > 50 | inactive | 29 | 7700 | Dose-dependent effect | 6.7 | Active | Active | 6 to 9 | > 1000 | Active | inactive | > 1000 | Active | Dose-dependent effect | 19 | inactive | > 50 | 0.9 | Active | IC50 (HeLa [14]): 257 nM; Activity (A549): Active |
| CN(C)CCOc1cc(-c2ncc(-c3cccc(-c4cnco4)n3)o2)nc(-c2ncc(-c3cccc(-c4cnco4)n3)o2)c1 | > 50 | inactive | 20 | – | Dose-dependent effect | 2.5 | – | Active | 6 to 9 | > 1000 | – | inactive | > 1000 | Active | Dose-dependent effect | 22 | inactive | > 50 | 1 | Active | – |
| c1cc(-c2cnco2)nc(-c2cnc(-c3cccc(-c4cccc(-c5ncc(-c6cccc(-c7cnco7)n6)o5)n4)n3)o2)c1 | 1.4 | inactive | 851 | 3750 | Dose-dependent effect | 3.9 | Active | Active | 6 to 9 | > 1000 | Active | inactive | > 1000 | Active | Dose-dependent effect | 16 | inactive | 1.4 | 3 | Active | IC50 (HeLa [14]): 134 nM; Activity (A549): Active |
